Experimental data gathered from unrelated publications.
Each line is one published result; the experiments were not run side by side.
Cell line: T47D
Read-out: cell growth or viability

Structure (SMILES)	technique	concentration	time	endpoint	value
COc1cccc(Oc2ccccc2NC(=O)CNC(=O)c2cccc3ccccc23)c1	SRB		48 h	GI50	138 nM
O=C1Nc2ccccc2C1=NNc1nnc2n1N=C(c1ccccc1)CS2	SRB	10 µM		inhibition	36%
O=C1C[C@@H](c2ccc(O)cc2)Oc2cc(O)cc(O)c21	MTT		48 h	IC50	4170 nM
CC[C@H](C)C(=O)O[C@H]1C[C@H](O)C=C2C=C[C@H](C)[C@H](CC[C@@H](O)C[C@@H](O)CC(=O)O)[C@H]21	SRB		72 h	IC50	133 µg/mL
COc1ccc(-c2ccc(-c3ccc(C(=N)N)nc3)s2)cc1	SRB			GI50	1920 nM
CC/C(=C(/c1ccc(OCCNC)cc1)c1ccc(B2OC(C)(C)C(C)(C)O2)cc1)c1ccccc1			5 days	IC50	8730 nM
COc1ccc(C(=O)/C=C/c2cccc(Cl)c2)cc1S(N)(=O)=O	SRB		48 h	GI50	2100 nM
COc1ccc(-c2ccc(-c3ccc(C(=N)N)nc3)s2)cc1Cl	SRB			GI50	1990 nM
CC/C(=C(\c1ccc(O)cc1)c1ccc(OCCNC)cc1)c1ccccc1			5 days	IC50	4290 nM
COc1ccccc1/C=C/C(=O)c1ccc(OC)c(S(N)(=O)=O)c1	SRB	10 µM		inhibition	83%
CCCCCCCC(=O)NCC(=O)OC	MTT	10 µM	48 h	inhibition	23%
